We go through 25 compounds from ChEMBL document CHEMBL1143074, “Symplocamide A, a potent cytotoxin and chymotrypsin inhibitor from the marine Cyanobacterium Symploca sp” (J Nat Prod, 2008).

Active and inactive are the calls of the source. The rule behind the calls is not given here.

A short description of assay [1]: Inhibition of trypsin at 10 uM.
Assay [2] is described as follows: Inhibition of chymotrypsin. The gist of the method: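 Spectrophotometric assay: 0.0025 mg/mL chymotrypsin (0.0086 U) with 0.53 mM BTEE in 38 mM Tris-HCl pH 7.8, 53 mM CaCl2, 0.5 mM HCl and 32% MeOH at 25 °C. Inhibitor (from MeOH dilutions, final 6.25 × 10-5 to 7.5 × 10^-9 M) was equilibrated with substrate before enzyme addition. Absorbance at 256 nm was followed for 5 min, and the 0.5–1.5 min interval was analyzed.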

In the case of `CC[C@H](C)[C@@H]1NC(=O)[C@H](Cc2ccc(O)cc2)N(C)C(=O)[C@H]([C@@H](C)CC)N2C(=O)C(CCC2O)NC(=O)[C@H](CC(C)C)NC(=O)[C@@H]2C(OC1=O)C(C)CN2C(=O)[C@H](CCC(N)=O)NC(C)=O` (stereo in doubt; form 1), in assay [1], the result was inactive.
For the compound `CC[C@H](C)[C@@H]1NC(=O)[C@H](Cc2ccc(O)cc2)N(C)C(=O)[C@H]([C@@H](C)CC)N2C(=O)C(CCC2O)NC(=O)[C@H](CC(C)C)NC(=O)[C@@H]2C(OC1=O)C(C)CN2C(=O)[C@H](CCC(N)=O)NC(C)=O` (stereo in doubt; form 1) [NOSTOPEPTIN B], in assay [2], half-maximal inhibition (IC50) required 1.73 µM.
Regarding `CC(=O)N[C@@H](CCC(N)=O)C(=O)N[C@@H]1C(=O)N[C@@H](CC(C)C)C(=O)N[C@H]2CC[C@@H](O)N(C2=O)[C@@H](Cc2ccccc2)C(=O)N(C)[C@@H](Cc2ccc(O)c(Cl)c2)C(=O)N[C@@H](C(C)C)C(=O)O[C@H]1C` [CYANOPEPTOLIN 954], the IC50 (as a rule, the concentration at which inhibition is half-maximal) in assay [2] was found to be 0.04 µM. The outcome in assay [1] was inactive.
The matching figures for `CCCCCC(=O)N[C@@H](CC(=O)O)C(=O)N[C@@H]1C(=O)N[C@@H](Cc2ccc(O)cc2)C(=O)N[C@H]2CC[C@@H](O)N(C2=O)[C@@H](CC(C)C)C(=O)N(C)[C@@H](Cc2ccccc2)C(=O)N[C@@H](C(C)C)C(=O)O[C@@H]1C` [CYANOPEPTOLIN 963A]: 0.9 µM and “inactive”.
Consider `CC(C)C[C@@H]1NC(=O)[C@@H](NC(=O)[C@@H](NC(=O)[C@H](C)NC(=O)[C@H](CCCc2ccc(O)cc2)NC(=O)[C@H](O)CO)C(C)C)[C@@H](C)OC(=O)[C@H](C(C)C)NC(=O)[C@H](Cc2ccc(O)c(Br)c2)N(C)C(=O)[C@H]([C@@H](C)O)N2C(=O)[C@H](CC[C@H]2O)NC1=O` [LARGAMIDE D], for which half-maximal inhibition in assay [2] (IC50) was put at 10 µM. Moreover, the result in assay [1] was inactive.
The matching figures for `CC(C)C[C@@H]1NC(=O)[C@@H](NC(=O)[C@@H](NC(=O)[C@@H](C)NC(=O)[C@H](CCCc2ccc(O)cc2)NC(=O)[C@H](O)CO)C(C)C)[C@@H](C)OC(=O)[C@H](C(C)C)NC(=O)[C@H](Cc2ccc(O)c(Cl)c2)N(C)C(=O)[C@H]([C@@H](C)O)N2C(=O)[C@H](CC[C@H]2O)NC1=O` [LARGAMIDE E]: 10 µM and “inactive”.
The corresponding values for `CC(C)[C@H](NC(=O)[C@@H](C)NC(=O)[C@H](CCCc1ccc(O)cc1)NC(=O)[C@H](O)CO)C(=O)N[C@@H]1C(=O)N[C@@H](Cc2ccc(O)cc2)C(=O)N[C@H]2CC[C@@H](O)N(C2=O)[C@@H]([C@@H](C)O)C(=O)N(C)[C@@H](Cc2ccc(O)c(Br)c2)C(=O)N[C@@H](C(C)C)C(=O)O[C@@H]1C` [LARGAMIDE F] are 4 µM and “inactive”.
Regarding `C/C=C1\NC(=O)[C@@H](NC(=O)[C@H](CCc2ccc(O)cc2)NC(=O)[C@H](C)NC(=O)[C@H](O)COS(=O)(=O)O)[C@@H](C)OC(=O)[C@H](C(C)C)NC(=O)[C@H](Cc2ccc(O)cc2)N(C)C(=O)[C@H](Cc2ccccc2)N2C(=O)[C@H](CC[C@H]2O)NC1=O` [LYNGBYASTATIN 4], the outcome in assay [1] was inactive.
Turning to `CC[C@H](C)[C@@H]1NC(=O)[C@H](Cc2ccccc2)N(C)C(=O)[C@H](C(C)C)N2C(=O)[C@H](CC[C@H]2O)NC(=O)[C@H](CC2C=CC(O)CC2)NC(=O)[C@@H](NC(=O)[C@@H](N)CCC(=O)O)[C@@H](C)OC1=O` (some centres not stated) [MICROPEPTIN 88A], 0.4 µM corresponded to half-maximal inhibition in assay [2] (IC50). In addition, the outcome in assay [1] was inactive.
The matching figures for `CCCC(=O)N[C@@H](Cc1ccccc1)C(=O)N[C@@H](CCC(=O)O)C(=O)N[C@@H]1C(=O)N[C@@H](Cc2ccc(O)cc2)C(=O)N[C@H]2CC[C@@H](O)N(C2=O)[C@@H](C(C)C)C(=O)N(C)[C@@H](Cc2ccccc2)C(=O)N[C@@H]([C@@H](C)CC)C(=O)O[C@@H]1C` [MICROPEPTIN 88C]: 4.5 µM and “inactive”.
On to `CCCC(=O)N[C@@H](Cc1ccccc1)C(=O)N[C@@H](CCC(=O)O)C(=O)N[C@@H]1C(=O)N[C@@H](CC2C=CC(O)CC2)C(=O)N[C@H]2CC[C@@H](O)N(C2=O)[C@@H](C(C)C)C(=O)N(C)[C@@H](Cc2ccccc2)C(=O)N[C@@H]([C@@H](C)CC)C(=O)O[C@@H]1C` (some centres not stated) [MICROPEPTIN 88D], for which the IC50 in assay [2] was determined as 8.96 µM. Besides, the result in assay [1] was inactive.
On to `CCCC(=O)N[C@@H](Cc1ccccc1)C(=O)N[C@@H](CCC(=O)O)C(=O)N[C@@H]1C(=O)N[C@@H](CC(C)C)C(=O)N[C@H]2CC[C@@H](O)N(C2=O)[C@@H](C(C)C)C(=O)N(C)[C@@H](Cc2ccccc2)C(=O)N[C@@H]([C@@H](C)CC)C(=O)O[C@@H]1C` [MICROPEPTIN 88E], for which, in assay [2], half-maximal inhibition (IC50) was put at 4.9 µM. Also, the outcome in assay [1] was inactive.
The corresponding values for `CCCC(=O)N[C@@H](Cc1ccccc1)C(=O)N[C@@H](CCC(=O)OC)C(=O)N[C@@H]1C(=O)N[C@@H](Cc2ccc(O)cc2)C(=O)N[C@H]2CC[C@@H](O)N(C2=O)[C@@H](C(C)C)C(=O)N(C)[C@@H](Cc2ccccc2)C(=O)N[C@@H]([C@@H](C)CC)C(=O)O[C@@H]1C` [MICROPEPTIN 88F] are 3.02 µM and “inactive”.
The matching figures for `CC[C@H](C)[C@@H]1NC(=O)[C@H](Cc2ccccc2)N(C)C(=O)[C@H](C(C)C)N2C(=O)[C@H](CC[C@H]2O)NC(=O)[C@H](Cc2ccc(O)cc2)NC(=O)[C@@H](NC(=O)[C@H](CCC(=O)O)NC(=O)[C@H](Cc2ccc(O)cc2)NC(C)=O)[C@@H](C)OC1=O` [MICROPEPTIN 88Y]: 1.3 µM and “inactive”.
The corresponding values for `CCCCCC(=O)NCC(=O)N[C@H](C(=O)N[C@@H]1C(=O)N[C@@H](CCC(N)=O)C(=O)N[C@H]2CC[C@@H](O)N(C2=O)[C@@H](Cc2ccccc2)C(=O)N(C)[C@@H](Cc2c[nH]c3ccccc23)C(=O)N[C@@H](C(C)C)C(=O)O[C@@H]1C)[C@@H](C)O` [MICROPEPTIN 103] are 0.96 µM and “inactive”.
`CCCCCC(=O)N[C@@H](CC(=O)O)C(=O)N[C@@H]1C(=O)N[C@@H](Cc2ccc(O)cc2)C(=O)N[C@H]2CC[C@@H](O)N(C2=O)[C@@H]([C@@H](C)CC)C(=O)N(C)[C@@H](Cc2ccc(O)cc2)C(=O)N[C@@H](C(C)C)C(=O)O[C@@H]1C` [MICROPEPTIN SD979] came in with an IC50 in assay [2] of 2.4 µM. Also, the outcome in assay [1] was inactive.
As to `CCCCCC(=O)N[C@@H](CC(=O)O)C(=O)N[C@@H]1C(=O)N[C@@H](Cc2ccc(O)cc2)C(=O)N[C@H]2CC[C@@H](O)N(C2=O)[C@@H]([C@@H](C)CC)C(=O)N(C)[C@@H](Cc2c[nH]c3ccccc23)C(=O)N[C@@H](C(C)C)C(=O)O[C@@H]1C` [MICROPEPTIN SD1002], the 50% inhibitory concentration (IC50) in assay [2] is 3.13 µM. Also, the result in assay [1] was inactive.
The corresponding values for `CC[C@H](C)[C@@H]1NC(=O)[C@H](Cc2ccc(O)cc2)N(C)C(=O)[C@H](CC(C)C)N2C(=O)[C@H](CC[C@H]2O)NC(=O)[C@H](CCC(N)=O)NC(=O)[C@@H](NC(=O)[C@@H](O)Cc2ccc(O)cc2)[C@@H](C)OC1=O` [MICROPEPTIN SF909] are 4.4 µM and “inactive”.
The matching figures for `CCCCCC(=O)N[C@@H](CCC(N)=O)C(=O)N[C@@H]1C(=O)N[C@@H](Cc2ccc(O)cc2)C(=O)N[C@H]2CC[C@@H](O)N(C2=O)[C@@H](Cc2ccccc2)C(=O)N(C)[C@@H](Cc2ccc(O)cc2)C(=O)N[C@@H](C(C)C)C(=O)O[C@@H]1C` [MICROPEPTIN T1]: 2.85 µM and “inactive”.
In turn, `CC[C@H](C)[C@@H]1NC(=O)[C@H](Cc2ccc(O)cc2)N(C)C(=O)[C@H](Cc2ccccc2)N2C(=O)[C@H](CC[C@H]2O)NC(=O)[C@H](Cc2ccccc2)NC(=O)[C@@H](NC(=O)[C@@H](O)COP(=O)(O)O)[C@@H](C)OC1=O` [MICROPEPTIN T 20] registered a 50% inhibitory concentration (IC50) in assay [2] of 0.0025 µM.
Compound `CCCC(=O)N[C@@H](CCC(N)=O)C(=O)N1CC(C)C2OC(=O)[C@H]([C@@H](C)CC)NC(=O)[C@H](Cc3ccc(O)cc3)N(C)C(=O)[C@H]([C@@H](C)CC)N3C(=O)C(CCC3O)NC(=O)[C@H](CC(C)C)NC(=O)[C@H]21` (some centres not stated) [NOSTOPEPTIN A] came in with an IC50 in assay [2] of 1.47 µM. The result in assay [1] was inactive.
The compound `CC[C@@H](C)[C@@H]1NC(=O)[C@H](Cc2ccc(OC)cc2)N(C)C(=O)[C@H]([C@@H](C)CC)N2C(=O)[C@H](CC[C@H]2O)NC(=O)[C@H](CCc2ccc(OC)cc2)NC(=O)[C@@H](NC(=O)[C@H](CCc2ccc(O)cc2)NC(=O)[C@@H](COS(=O)(=O)O)OC)[C@@H](C)OC1=O` [OSCILLAPEPTIN B] gave an IC50 in assay [2] of 1.78 µM.
On the same count and under the same terms, for `CC[C@@H](C)[C@@H]1NC(=O)[C@H](Cc2ccccc2)N(C)C(=O)[C@H]([C@@H](C)CC)N2C(=O)[C@H](CC[C@H]2OC)NC(=O)[C@H](CC2C=CC(O)C=C2)NC(=O)[C@@H](NC(=O)[C@@H](CCc2ccc(O)cc2)NC(=O)[C@@H](CO)OC)[C@@H](C)OC1=O` (some centres not stated) [OSCILLAPEPTIN C] the value was 2.82 µM.
On the same count and under the same terms, for `CC[C@H](C)[C@@H]1NC(=O)[C@H](Cc2ccccc2)N(C)C(=O)[C@H]([C@@H](C)CC)N2C(=O)[C@H](CC[C@H]2O)NC(=O)[C@H](C[C@H]2C=C[C@H](O)CC2)NC(=O)[C@@H](NC(=O)[C@H](CCc2ccc(O)cc2)NC(=O)[C@@H](COS(=O)(=O)O)OC)[C@@H](C)OC1=O` [OSCILLAPEPTIN D] the value was 1.95 µM.
Still for that read-out and setting: for `CC[C@@H](C)[C@@H]1NC(=O)[C@H](Cc2ccccc2)N(C)C(=O)[C@H]([C@@H](C)CC)N2C(=O)[C@H](CC[C@H]2O)NC(=O)[C@H](CCc2ccc(O)cc2)NC(=O)[C@@H](NC(=O)[C@@H](CCc2ccc(O)cc2)NC(=O)[C@@H](COS(=O)(=O)O)OC)[C@@H](C)OC1=O` [OSCILLAPEPTIN E] the value was 2.64 µM.
